The source made the active and inactive calls. The rule behind the calls is not given here.
Experiments:
Zika virus [1] = assay: Antiviral activity against Zika virus harboring subgenomic GFP replicon infected in African green monkey Vero cells assessed as reduction in viral infection at 100 uM preincubated for 30 mins followed by viral infection and measured after 72 hrs; type: functional, organism-based
[2] = Binding affinity to alpha mannose in CD2Cl2 by NMR analysis
[3] = Binding affinity to beta mannose in CD2Cl2 by NMR analysis
Zika virus [4] = assay: Antiviral activity against Zika virus harboring subgenomic GFP replicon infected in African green monkey Vero cells assessed as reduction in viral infection preincubated for 30 mins followed by viral infection and measured after 72 hrs; type: functional, organism-based
Method in brief: (§1)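 Vero or HeLa cells (DMEM, 10% FBS) at 5,000/well were pretreated 30 min at room temperature; compound came from 10 mM DMSO stock diluted in medium. Cells were infected with reporter particles (ZIKV C-prM-E carrying a WNV GFP replicon) at a dose giving up to 1000 GFP+ cells/well. After 72 h at 37 °C, whole-well GFP+ counts were normalised to DMSO-treated infected cells. Wells were run in duplicate/triplicate, three experiments; IC50 taken from curve fits.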

Zika virus [5] = assay: Antiviral activity against Zika virus harboring subgenomic GFP replicon infected in human HeLa cells assessed as reduction in viral infection preincubated for 30 mins followed by viral infection and measured after 72 hrs; type: functional, organism-based; method in brief: as §1
[6] = Cytotoxicity against African green monkey Vero cells assessed as reduction in cell viability measured after 72 hrs by Celltiter-Glo luminescence assay; type: cell-based; conditions: chlorocebus sabaeus, read-out: TC50
Method in brief: (§2)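 Vero or HeLa cells at 5,000/well were exposed to compound in duplicate for 72 h at 37 °C. Viability was read as cellular ATP by CellTiter-Glo luminescence and normalised to DMSO-treated cells as 100%. TC50 came from 4-parameter sigmoidal logistic fits.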

Zika virus [7] = assay: Antiviral activity against Zika virus harboring subgenomic GFP replicon infected in African green monkey Vero cells assessed as reduction in viral infection treated 24 hrs post-infection and measured 72 hrs post-infection; type: functional, organism-based
Method in brief: (§3)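 Vero cells were infected with a predetermined dose of ZIKV GFP reporter virus particles. Compound was added 4 h or 24 h after infection. Plates were fixed 72 h post-infection and GFP+ cells per well counted by whole-well imaging.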

[8] = Cytotoxicity against human HeLa cells assessed as reduction in cell viability measured after 72 hrs by Celltiter-Glo luminescence assay; type: cell-based; conditions: read-out: TC50; method in brief: as §2
Zika virus [9] = assay: Antiviral activity against Zika virus harboring subgenomic GFP replicon infected in African green monkey Vero cells assessed as reduction in viral infection treated 4 hrs post-infection and measured 72 hrs post-infection; type: functional, organism-based; method in brief: as §3
Zika virus [10] = assay: Antiviral activity against Zika virus PRVABC-59 infected in African green monkey Vero cells assessed as reduction in viral infection at 8 uM pretreated for 30 mins followed by viral infection and measured by DAPI staining-based fluorescence microscopic method; type: functional, organism-based
Method in brief: (§4)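 Vero cells at 7,500/well were pretreated with compound for 30 min at room temperature. They were then infected with PRVABC59 at a titration-set dose giving ~2000-3000 infected cells/well. Cells were fixed and stained with 4G2 anti-envelope antibody plus Alexa 488 secondary. Whole wells were imaged and positive cells counted, in triplicate wells, with the experiment repeated. Microscopy images were taken with DAPI nuclear counterstain.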

Zika virus [11] = assay: Antiviral activity against Zika virus PRVABC-59 infected in African green monkey Vero cells assessed as reduction in viral infection up to 8 uM pretreated for 30 mins followed by viral infection and measured by 4G2 antibody based assay; type: functional, organism-based; method in brief: as §4
Vero [12] = assay: Inhibition of envelope glycoprotein N154Q mutant in Zika virus infected in African green monkey Vero cells assessed as reduction in viral infection up to 8 uM pretreated for 30 mins followed by viral infection and measured 72 hrs post-infection; type: cell-based
Method in brief: (§5)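 N154Q reporter particles were made by transfecting 293T cells 1:1 with C-prME-N154Q and subgenomic WNV GFP replicon plasmids, harvested at 48 h. Vero cells were pretreated with compound for 30 min at room temperature, then infected with wild-type or N154Q particles. GFP+ cells per well were counted from whole-well images at 72 h; mean ±SD of triplicate wells.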

[13] = Therapeutic index, ratio of TC50 for African green monkey Vero cells to IC50 for Zika virus harboring subgenomic GFP replicon infected in African green monkey Vero cells; type: toxicity; conditions: read-out: TI
Zika virus [14] = assay: Antiviral activity against Zika virus PRVABC-59 infected in African green monkey Vero cells assessed as reduction in viral infection at 200 uM pretreated for 30 mins followed by viral infection and measured by DAPI staining-based fluorescence microscopic method; type: functional, organism-based; method in brief: as §4
Zika virus [15] = assay: Antiviral activity against Zika virus PRVABC-59 infected in African green monkey Vero cells assessed as reduction in viral infection up to 200 uM pretreated for 30 mins followed by viral infection and measured by 4G2 antibody based assay; type: functional, organism-based; method in brief: as §4
Vero [16] = assay: Inhibition of envelope glycoprotein N154Q mutant in Zika virus infected in African green monkey Vero cells assessed as reduction in viral infection up to 200 uM pretreated for 30 mins followed by viral infection and measured 72 hrs post-infection; type: cell-based; method in brief: as §5
[17] = Zika virus, Vero, read-out: IC50

SMILES	Activity (Zika virus [1])	Ka [2]	Ka [3]	IC50 (Zika virus [4]; [17]) [µM]	IC50 (Zika virus [5]) [µM]	CC50 at 72 h [6] [µM]	Activity (Zika virus [7])	CC50 at 72 h [8] [µM]	Activity (Zika virus [9])	other results
C(=N\Cc1cc(C/N=C/c2cccs2)cc(-c2cc(C/N=C/c3cccs3)cc(C/N=C/c3cccs3)c2)c1)/c1cccs1	Active	inactive	inactive	> 100	–	–	–	–	–	–
C(=N\Cc1cc(C/N=C/c2ccco2)cc(-c2cc(C/N=C/c3ccco3)cc(C/N=C/c3ccco3)c2)c1)/c1ccco1	Active	2 ×10² /M	3.7 ×10¹ /M	> 100	–	–	–	–	–	–
c1csc(CNCc2cc(CNCc3cccs3)cc(-c3cc(CNCc4cccs4)cc(CNCc4cccs4)c3)c2)c1	Active	1.4 ×10² /M	inactive	1.31	0.56	4.12	inactive	2.47	inactive	–
NCc1cc(CN)cc(-c2cc(CN)cc(CN)c2)c1	Active	–	–	> 100	–	–	–	–	–	–
Cn1ccnc1CNCc1cc(CNCc2nccn2C)cc(-c2cc(CNCc3nccn3C)cc(CNCc3nccn3C)c2)c1	Active	4.4 ×10³ /M	5.9 ×10² /M	> 100	–	–	–	–	–	–
O=C(NCc1cc(CNC(=O)c2ccco2)cc(-c2cc(CNC(=O)c3ccco3)cc(CNC(=O)c3ccco3)c2)c1)c1ccco1	Active	–	–	–	–	–	–	–	–	IC50 (Zika virus [4]; vero): Nd(Insoluble)
c1coc(CNCc2cc(CNCc3ccco3)cc(-c3cc(CNCc4ccco4)cc(CNCc4ccco4)c3)c2)c1	Active	1.1 ×10² /M	5.4 ×10¹ /M	1.13	0.35	5.43	inactive	2.51	inactive	–
O=C(NCc1cc(CNC(=O)c2cccs2)cc(-c2cc(CNC(=O)c3cccs3)cc(CNC(=O)c3cccs3)c2)c1)c1cccs1	Active	–	–	> 100	–	–	–	–	–	–
c1c[nH]c(CNCc2cc(CNCc3ccc[nH]3)cc(-c3cc(CNCc4ccc[nH]4)cc(Cn4cc(COCCOCCOCCOCc5cn(Cc6cc(CNCc7ccc[nH]7)cc(-c7cc(CNCc8ccc[nH]8)cc(CNCc8ccc[nH]8)c7)c6)nn5)nn4)c3)c2)c1	Active	2.6 ×10³ /M	1.7 ×10³ /M	0.16	0.24	36.2	inactive	2.48	inactive	Activity (Zika virus [10]): Active; Activity (Zika virus [11]): Active; inhibition (Vero [12]): Active; selectivity ratio [13]: > 220
c1c[nH]c(CNCc2cc(CNCc3ccc[nH]3)cc(-c3cc(CNCc4ccc[nH]4)cc(CNCc4ccc[nH]4)c3)c2)c1	Active	1.4 ×10³ /M	3.6 ×10⁴ /M	0.36	0.45	34.1	inactive	2.43	inactive	–
C(=N\Cc1cc(C/N=C/c2ccc[nH]2)cc(-c2cc(C/N=C/c3ccc[nH]3)cc(C/N=C/c3ccc[nH]3)c2)c1)/c1ccc[nH]1	Active	3 ×10³ /M	2.4 ×10³ /M	1.36	3.06	46.1	inactive	17.6	inactive	–
c1coc(CNCc2cc(CNCc3ccco3)cc(-c3cc(CNCc4ccco4)cc(Cn4cc(COCCOCCOCCOCc5cn(Cc6cc(CNCc7ccco7)cc(-c7cc(CNCc8ccco8)cc(CNCc8ccco8)c7)c6)nn5)nn4)c3)c2)c1	Active	–	–	12.4	1.37	51.5	–	2.22	–	–
Cc1ccc(C(=O)Nc2ccc(S(=O)(=O)O)c3cc(S(=O)(=O)O)cc(S(=O)(=O)O)c23)cc1NC(=O)c1cccc(NC(=O)Nc2cccc(C(=O)Nc3cc(C(=O)Nc4ccc(S(=O)(=O)O)c5cc(S(=O)(=O)O)cc(S(=O)(=O)O)c45)ccc3C)c2)c1 [SURAMIN]	–	–	–	44	–	> 200	inactive	–	inactive	Activity (Zika virus [14]): Active; Activity (Zika virus [15]): Active; Activity (Zika virus [4]): Dose-dependent effect; inhibition (Vero [16]): Active
